We go through three compounds from ChEMBL document CHEMBL4765436, “Discovery, structure-activity relationship study and biological evaluation of 2-thioureidothiophene-3-carboxylates as a novel class of C-X-C chemokine receptor 2 (CXCR2) antagonists” (Eur J Med Chem, 2020).

The test system of assay [1] is SK-OV-3. Briefly: Inhibition of colony formation in human SK-OV-3 cells at 8.9 to 20 uM incubated for 7 to 10 days in presence of doxorubicin by crystal violet staining based assay. It counts as functional, cell-based. The conditions noted are these: dose 8.9-20 µM, time 7-10 day. The method, boiled down:
(§1)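 Colony formation: cells were seeded at 300/well, attached overnight, then treated with compounds for 7-10 days until colonies formed in DMSO wells. Colonies were stained with 0.05% crystal violet for 30 min and washed with water.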

In assay [2] the target is T1, Alpha-2A adrenergic receptor (Homo sapiens, UniProt P08913).
T1 sequence (P08913 whole entry): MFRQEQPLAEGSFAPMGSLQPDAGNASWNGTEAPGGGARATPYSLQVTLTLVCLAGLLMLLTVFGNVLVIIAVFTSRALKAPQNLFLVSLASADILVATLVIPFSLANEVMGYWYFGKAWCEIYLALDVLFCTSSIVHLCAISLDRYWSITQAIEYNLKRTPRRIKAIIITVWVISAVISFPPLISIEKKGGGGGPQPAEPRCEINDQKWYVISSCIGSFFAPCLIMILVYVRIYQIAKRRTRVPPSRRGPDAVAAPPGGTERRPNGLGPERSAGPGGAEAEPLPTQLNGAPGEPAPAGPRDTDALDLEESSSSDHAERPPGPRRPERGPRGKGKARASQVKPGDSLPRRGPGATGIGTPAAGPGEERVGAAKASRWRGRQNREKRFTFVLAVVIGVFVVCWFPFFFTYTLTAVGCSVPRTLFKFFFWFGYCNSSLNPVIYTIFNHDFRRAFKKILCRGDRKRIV
Briefly: Inhibition of alpha 2a-adrenergic receptor (unknown origin) by radioligand binding assay. Summed up: (§2)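 Secondary radioligand binding assay determining equilibrium binding affinity (Ki).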

Assay [3] has as its target T2, C-X-C chemokine receptor type 2 (Homo sapiens) (UniProt P25025).
T2 sequence (whole entry): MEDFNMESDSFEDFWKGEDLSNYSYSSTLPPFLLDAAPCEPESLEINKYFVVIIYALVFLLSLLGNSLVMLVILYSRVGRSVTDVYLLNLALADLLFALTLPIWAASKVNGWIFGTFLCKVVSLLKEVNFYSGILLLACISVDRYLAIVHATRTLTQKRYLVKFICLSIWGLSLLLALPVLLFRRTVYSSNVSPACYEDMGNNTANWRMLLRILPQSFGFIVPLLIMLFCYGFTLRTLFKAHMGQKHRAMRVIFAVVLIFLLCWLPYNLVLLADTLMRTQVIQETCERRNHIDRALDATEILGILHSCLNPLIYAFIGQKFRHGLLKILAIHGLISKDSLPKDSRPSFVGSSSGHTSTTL
Briefly: Antagonist activity at CXCR2 (unknown origin) expressed in HEK293T cells cotransfected with GFP and p22F assessed as inhibition of CXCL8-reduced cAMP production at 10 uM incubated for 10 mins followed by CXCL8 stimulation and measured after 10 mins by luminescence based assay. It counts as functional, cell-based. The note with it: time 20.0 min. Summed up: (§3)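 293T-CXCR2-GFP-p22F cells express a cAMP-sensitive firefly luciferase. They were seeded at 30000 cells/well overnight in CO2-independent medium with 10% FBS, then incubated with 1% cAMP reagent for 2 h at 37 °C. Cells were pretreated with compound for 10 min, given CXCL8 (50 nM) for 10 min, then stimulated with forskolin (50 μM) until maximal signal (~80 min). Luminescence read-out.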
Background: Changes in cAMP serve as a functional read-out for many G protein-coupled receptors.

Assay [4] deals with T2, C-X-C chemokine receptor type 2 (Homo sapiens). Briefly: Antagonist activity at CXCR2 (unknown origin) expressed in HEK293T cells cotransfected with GFP assessed as inhibition of CXCL8-induced ERK1/2 phosphorylation pretreated at 10 to 30 uM followed by treated with CXCL8 by immunoblot assay. It is filed as cell-based. The conditions noted are these: dose 10-30 µM. The method, boiled down:
(§4)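 293T-CXCR2-GFP cells (5 x 10^5/well) were attached overnight, treated with compounds and lysed in RIPA buffer with protease/phosphatase inhibitors. Lysates were normalized by BCA and resolved on 10% SDS-PAGE. Blots were probed overnight at 4 °C with antibodies (1:500-1:1000) to p-ERK1/2, p-JNK, p-cJUN or p-p38, then with a fluorescent secondary antibody, and imaged by infrared imaging.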
(In general: In western blotting, separated proteins are transferred to a membrane and probed.)

Another assay deals with U2OS. Briefly: Antimigratory activity against human U2OS cells overexpressing CXCR2/bla assessed as reduction in CXCL8-mediated wound closure at 10 uM incubated for 20 mins followed by CXCL8 stimulation and measured after 24 hrs by Giemsa staining based scratch wound healing assay. The note with it: time 24.3 hrs. It is filed as functional, cell-based. Summed up:
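CXCR2-bla U2OS cells were seeded at 35000/well in DMEM with 1% FBS overnight and scratched with a pipette tip. Compounds (10 μM) were added for 20 min, then CXCL8 (60 nM) for 24 h; unstimulated wells served as control. Cells were methanol-fixed, Giemsa-stained and imaged by transmitted light. Two independent experiments were run in duplicate.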

Assay [5] deals with T2, C-X-C chemokine receptor type 2 (Homo sapiens). Briefly: Antagonist activity at CXCR2 (unknown origin) expressed in HEK293T cells cotransfected with GFP assessed as inhibition of CXCL8-induced JNK phosphorylation at 10 to 30 uM post CXCL8 treatment by immunoblot assay. The conditions noted are these: dose 10-30 µM. It counts as cell-based. The method, boiled down:
as §4

The target in assay [6] is T3, C-X-C chemokine receptor type 2 (Homo sapiens, UniProt P25025).
T3 sequence (P25025 whole entry): T2 sequence (whole entry)
Briefly: Antagonist activity at CXCR2 (unknown origin) expressed in U2OS cells cotransfected with beta-arrestin/TEV protease fusion protein and beta-lactamase assessed as inhibition of CXCL8-induced beta arrestin2 recruitment preincubated for 30 mins followed by CXCL8 stimulation and measured after 5 hrs by FRET based fluorescence/Tango assay. It counts as cell-based. A general note: Activated receptors often draw arrestin, which recruitment assays turn into a signal.

The target of assay [7] is T2, C-X-C chemokine receptor type 2 (Homo sapiens). Briefly: Antagonist activity at CXCR2 (unknown origin) expressed in HEK293T cells cotransfected with GFP assessed as inhibition of CXCL8-induced AKT phosphorylation at 10 to 30 uM post CXCL8 treatment by immunoblot assay. It is filed as cell-based. The note with it: dose 10-30 µM.
Assay [8] deals with T4, Translocator protein (Homo sapiens, UniProt P30536). Briefly: Inhibition of PBR (unknown origin) by radioligand binding assay. The method, boiled down: as §2
In assay [9] the target is T5, Alpha-2A adrenergic receptor (Homo sapiens) (UniProt P08913).
T5 sequence (whole entry): T1 sequence (P08913 whole entry)
Briefly: Inhibition of alpha 2a-adrenergic receptor (unknown origin) at 10 uM by radioligand binding assay relative to control. Summed up: (§5)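 Primary radioligand binding screen across 50 GPCRs at a single concentration of 10 μM. Compounds with ≥50% inhibition went on to secondary binding.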

Assay [10] concerns the target T4, Translocator protein. Briefly: Inhibition of PBR (unknown origin) at 10 uM by radioligand binding assay relative to control. The method, boiled down:
as §5

Assay [11] concerns the target T2, C-X-C chemokine receptor type 2 (Homo sapiens). Briefly: Antagonist activity at CXCR2 (unknown origin) expressed in HEK293T cells cotransfected with GFP assessed as inhibition of CXCL8-induced cJUN phosphorylation at 10 to 30 uM post CXCL8 treatment by immunoblot assay. It counts as cell-based. The note with it: dose 10-30 µM. The method, boiled down: as §4
Assay [12] shares this target. Briefly: Antagonist activity at CXCR2 (unknown origin) expressed in HEK293T cells cotransfected with GFP assessed as inhibition of CXCL8-induced p38 phosphorylation at 10 to 30 uM post CXCL8 treatment by immunoblot assay. It is filed as cell-based. The conditions noted are these: dose 10-30 µM. Summed up: as §4
For assay [13], the target named is C-X-C chemokine receptor type 4 (Homo sapiens, UniProt P61073). Briefly: Antagonist activity at CXCR4 (unknown origin) expressed in U2OS cells cotransfected with beta-arrestin/TEV protease fusion protein and beta-lactamase assessed as inhibition of SDF1-alpha-induced beta arrestin2 recruitment preincubated for 30 mins followed by SDF1-alpha stimulation and measured after 5 hrs by FRET based fluorescence/Tango assay.

Assay [14] addresses T2, C-X-C chemokine receptor type 2 (Homo sapiens). Briefly: Antagonist activity at CXCR2 (unknown origin) expressed in HEK293T cells cotransfected with GFP and p22F assessed as inhibition of […] at 30 uM incubated at 37 degC for 30 min and at room temperature for 30 min by fluorescence based assay. The note with it: time 60.0 min. It is filed as functional, cell-based. The method, boiled down:
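293T-CXCR2-GFP cells were seeded at 30000 cells/well and loaded next day with Fluo-4 NW dye plus probenecid ([…] final). Loading was 30 min at 37 °C, then 30 min at room temperature, protected from light. Compound and CXCL8 (300 nM, by injector) were added. Fluorescence was read immediately (ex 490/em 535 nm) and normalized to the pre-stimulation baseline.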

The target of assay [15] is T3, C-X-C chemokine receptor type 2. Briefly: Inhibition of CXCR2 (unknown origin) expressed in HEK293T cells cotransfected with GFP-p22F assessed as reduction in IL-8-induced cAMP incubated for 10 mins followed by IL-8 stimulation and measured after 10 mins by luminescence based assay. It is filed as functional, cell-based. The method, boiled down: as §3
Assay [16] relates to SK-OV-3. Briefly: Inhibition of colony formation in human SK-OV-3 cells at 38 nM incubated for 7 to 10 days by crystal violet staining based assay. The note with it: time 7-10 day. It counts as functional, cell-based. Summed up: as §1

Broadly, the inhibition is the share of the control response that was lost under treatment. As a reminder, the pKi is −log10 of the Ki, conventionally taken in molar units. A high value points to a low Ki. In general, pIC50 refers to the negative decadic logarithm of the IC50, by convention in mol/L.

pIC50, pKi: −log10 of the molar value. Active and inactive are the calls of the source. The rule behind the calls is not given here. A value given as a limit tells only on which side of the number the result lay.

T4 sequence (P30536 whole entry): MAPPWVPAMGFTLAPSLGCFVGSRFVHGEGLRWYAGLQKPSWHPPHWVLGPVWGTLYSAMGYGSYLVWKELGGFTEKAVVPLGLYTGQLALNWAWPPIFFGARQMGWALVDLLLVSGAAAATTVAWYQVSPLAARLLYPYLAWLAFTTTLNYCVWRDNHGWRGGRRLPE
Chain of C-X-C chemokine receptor type 4 (P61073 whole entry, the tested form may be a part): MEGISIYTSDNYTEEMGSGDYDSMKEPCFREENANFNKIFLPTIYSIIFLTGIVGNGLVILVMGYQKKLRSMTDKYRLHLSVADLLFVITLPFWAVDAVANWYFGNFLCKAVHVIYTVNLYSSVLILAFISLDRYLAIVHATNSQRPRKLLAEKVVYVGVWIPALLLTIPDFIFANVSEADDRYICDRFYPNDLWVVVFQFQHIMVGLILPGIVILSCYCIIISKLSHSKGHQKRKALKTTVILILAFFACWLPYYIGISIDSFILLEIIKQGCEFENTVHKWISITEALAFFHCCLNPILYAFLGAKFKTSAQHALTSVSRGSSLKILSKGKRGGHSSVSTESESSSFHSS

For `C[C@@H](NC(=S)Nc1sc2c(c1C(=O)OC(C)(C)C)CCOC2)c1ccccc1`, the inhibition entry with SK-OV-3 [1] and in the assay with U2OS was “Active” each time. Also, the pKi (in [2]; on Translocator protein [8]) was < 5.00 each time. Further, the outcome in assay [3], in [5], in assay [7], in [11] and in assay [12] was inactive. Moreover, the outcome in [4] (filed as antagonist) was Active. Also, the pIC50 in assay [6] is 5.80; in [13], < 4.52. Also, the inhibition in [9] came out at 59%; at Translocator protein [10], 64%.
In the case of `CSc1nnc2n(-c3ccccc3)c(=O)c3c4c(sc3n12)CCC[C@H]4C`, the result in [3] (filed as antagonist) was Active. Further, the outcome in [4] and in assay [14] was inactive. In assay [15], the pIC50 is 5.11.
For the compound `COc1cccc2c1C(=O)c1c(O)c3c(c(O)c1C2=O)C[C@@](O)(C(=O)CO)C[C@@H]3O[C@H]1C[C@H](N)[C@H](O)[C@H](C)O1`, the inhibition result in the assay with SK-OV-3 [16] was “inactive”.
